# High-throughput results from PubChem BioAssay.
# Ecoli rRNA inh = inhibits bacterial ribosomal RNA function over humanized ribosomes; E. coli WT GFP vs humanized-ribosome RFP mutants, fluorescence, 24 h; active compounds read low; DMSO median 0, no signal -100; actives 1.6% (n = 350,000); GFP signal change (wild-type ribosome), % (concentration not given with the values);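 active = significant combined selectivity score with lowered wild-type GFP, culture density cut under 30%, mutant RFP and density less affected; inactive = any of these conditions unmet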
# EWS-Fli block = inhibitors of EWS/Fli oncoprotein transcriptional activity; A673 NR0B1-luciferase reporter, viability-normalised; inhibition, % at 12.6 µM; actives 0.67% (n = 350,000);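 active = mean inhibition of at least 50% after viability correction, with every replicate also passing that limit; inconclusive = mean reaches 50% but only one of two replicates passes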;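 note: firefly luciferase signal divided by Alamar Blue viability fluorescence both relative to DMSO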
# E-sel inducer = E-selectin induction on HUVECs | actives 0.37% (n = 260,000) | activation, % at 7.58 µM | HUVEC E-selectin immunofluorescence imaging; normalized: neutral wells 0, TNF-alpha wells 100 | P16581 | AID 686992;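 active = mean E-selectin-positive cell signal at least 10% of the positive control, reached in at least 60% of replicates, without over 20% cell loss; inconclusive = no rule given, readout overlaps actives, possibly toxicity-flagged; inactive = the rest, including those meeting only one limit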
# Target sequence (P16581 whole entry, looked up): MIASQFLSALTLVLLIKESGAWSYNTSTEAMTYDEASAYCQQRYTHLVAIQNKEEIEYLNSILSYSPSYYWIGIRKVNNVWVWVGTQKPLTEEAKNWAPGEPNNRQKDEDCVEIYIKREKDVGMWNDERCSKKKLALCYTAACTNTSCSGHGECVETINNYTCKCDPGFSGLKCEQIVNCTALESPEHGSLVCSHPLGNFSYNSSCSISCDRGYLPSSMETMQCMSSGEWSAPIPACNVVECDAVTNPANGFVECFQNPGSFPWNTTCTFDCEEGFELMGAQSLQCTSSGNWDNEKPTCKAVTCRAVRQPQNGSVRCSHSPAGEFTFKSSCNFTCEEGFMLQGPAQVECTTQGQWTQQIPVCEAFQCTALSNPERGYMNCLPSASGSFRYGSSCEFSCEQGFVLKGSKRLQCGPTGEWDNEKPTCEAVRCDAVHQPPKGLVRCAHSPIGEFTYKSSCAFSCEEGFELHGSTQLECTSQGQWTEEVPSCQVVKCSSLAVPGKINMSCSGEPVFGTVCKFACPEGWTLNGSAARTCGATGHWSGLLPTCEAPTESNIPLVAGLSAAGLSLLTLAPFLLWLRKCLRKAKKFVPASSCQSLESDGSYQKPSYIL
#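 Assay system: HUVEC, human umbilical vein endothelial cells / Amount: 3,000 HUVEC/well / Controls: TNF-alpha positive control, DMSO neutral control / Compound dosing: single concentration / Medium: EGM-2 over gelatin coat / Evaluation: percent E-selectin-positive cells / Signal: immunofluorescence imaging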
# LGR2 antag = Drosophila LGR2 receptor signaling inhibition; inhibition, % at 9.99 µM; actives 0.35% (n = 380,000); HEK293 LGR2, CRE-luciferase, bursicon-stimulated, 4 h;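 active = drop in luminescence signal, shown as inhibition above about 50% in the replicate tests, limit read from the data, passing the limit was not always enough; inconclusive = probably only some replicates passing the limit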;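 note: agonist challenge used bursicon conditioned medium at about half maximal strength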
# * marks the source's active call; other numbers are inactive results; ? = inconclusive; . = not tested or not shown. A selection: hits, their analogues and other compounds. The true share with any hit is near 2.4%.
SMILES,Ecoli rRNA inh,EWS-Fli block,E-sel inducer,LGR2 antag
CCOC(=O)[C@]12Cc3cc(OC)ccc3[C@H]1N(C)C(=O)c1ccccc12,0,8,0,11
CS(=O)(=O)N1C[C@@H]2C(c3ccccc3)[C@H](C1)N2CC1CC1 (stereo not given in full),0,.,.,.
O=C(Nc1ccc(Cl)cc1)OC1CN2CCC1CC2 (stereo not given),.,-46,.,.
C[C@]12C=CC(=O)C=C1C=C[C@@H]1C2CC[C@]2(C)C(=O)CCC12 (stereo not given in full),-28*,-4,0,1
N#Cc1cccc(-c2ccc([C@H]3[C@@H](CO)N4CCCCN(C(=O)Cc5ccncc5)C[C@@H]34)cc2)c1,-1,.,0,-13
CCC(C)C(=O)N[C@@H](c1ccccc1)[C@@H](O)C(=O)O[C@H]1C[C@@]2(O)[C@@H](OC(=O)c3ccccc3)C3[C@](C)(C(=O)[C@H](OC(C)=O)C(=C1C)C2(C)C)[C@@H](O)C[C@H]1OC[C@@]31OC(C)=O (stereo not given in full),1,56*,.,7
O=C(Cc1ccccn1)N1CCCCN2[C@H](C1)[C@@H](c1ccc(-c3ccccc3)cc1)[C@@H]2CO,-1,1,1,0
COc1ccc(C[C@H]2NC[C@H](O)[C@H]2OC(C)=O)cc1,.,66*,-2,.
Cc1nc2ccccc2c(=O)n1/N=C/c1cc(Br)cc(Br)c1O,-22*,3,0,14
COc1ccc(C2=CC(c3ccc(OC)c(OC)c3)c3c(c4ccccc4oc3=O)O2)cc1OC (stereo not given),7,58*,0,15
C/C=C(\C)C(=O)N[C@@H](c1ccccc1)[C@@H](O)C(=O)O[C@H]1C[C@@]2(O)[C@@H](OC(=O)c3ccccc3)C3[C@](C)(C(=O)[C@H](OC(C)=O)C(=C1C)C2(C)C)[C@H](O)C[C@H]1OC[C@@]31OC(C)=O (stereo not given in full),.,58*,.,.
C=CCN1[C@@H]2CN(C(C)=O)C[C@H]1C2c1ccc(Br)cc1 (stereo not given in full),-3,.,.,.
O=C(O)[C@@H]1[C@@H](CO)[C@@H]2Cn3c(ccc(-c4cccnc4)c3=O)[C@H]1N2C(=O)Nc1cc(F)ccc1F,-2,-1,0,5
CN(C)CC1CCCCC1OC(=O)Cc1ccc(Cl)c([N+](=O)[O-])c1 (stereo not given),3,10,50*,10
CC(C)NC(=O)N1C[C@@H]2C(c3ccccc3)[C@H](C1)N2C (stereo not given in full),-2,.,.,.
COc1cc2c(c(OC)c1OC)-c1ccc(O)cc1C(NC(C)=O)CC2 (stereo not given),8,25,0,17
CCCCCN1C(=O)c2cc(OC)ccc2[C@@]2(C(=O)OCC)Cc3cc(Cl)ccc3[C@@H]12,-55,57*,0,67*
C/C=C/c1ccc([C@@H]2[C@@H](CO)N3CCCCN(C(=O)Cc4ccncc4)C[C@@H]23)cc1,3,2,0,2
C[C@H]1C[C@@H](C)C(=O)[C@@H]([C@H](O)CC2CC(=O)NC(=O)C2)C1,.,39,.,95*
COc1ccc2c(c1)/C(=C/c1cnc[nH]1)C(=O)N2,.,-28,?,95*
COc1ccc(C#Cc2ccc([C@@H]3[C@@H](CO)N4CCCCN(C(=O)Cc5ccccc5)C[C@H]34)cc2)cc1,-37,2,-1,7
O=[N+]([O-])c1ccc(N2CCCCC2)c2ncccc12,-43*,-7,.,-25
Oc1ccccc1CN(CCc1ccccc1)Cc1ccccc1,-26*,4,0,9
CC(C)(C)n1cc(C(=O)c2ccc3ccccc3c2O)cn1,4,-2,.,67*
COc1cccc2c1cc([N+](=O)[O-])c1c(C(=O)O)cc3c(c12)OCO3,-59,33,.,67*
SMILES,Ecoli rRNA inh,EWS-Fli block,E-sel inducer,LGR2 antag
CSCCC(c1nnnn1-c1ccc2c(c1)OCCO2)N1CCC(n2c(=O)[nH]c3ccccc32)CC1 (stereo not given),1,21,2,13
O=C(Cc1cccnc1)N1CCCCN2[C@H](CO)[C@H](c3ccc(C#CC4CC4)cc3)[C@@H]2C1,.,-6,.,.
CN1[C@@H]2c3cccc(=O)n3C[C@H]1[C@H](CO)[C@H]2C(=O)NCC1CC1,1,-1,0,-3
CCc1ccc(N2C(=O)NC(=O)/C(=C\C=C\c3ccco3)C2=O)cc1,14,71*,0,-6
COc1cc(O)c2c(c1)/C=C/C[C@H](O)[C@H](O)C(=O)CCC[C@H](C)OC2=O,-25*,12,-1,-2
COC1CCC(OC2CC(C3(C)CCC4(CC(O)C(C)C(C(C)/C=C(\C)C(=O)C(C)CC(C)C(=O)O)O4)O3)OC3(OC(C4OC(O)(CO)C(C)CC4C)CC3C)C2C)OC1C (stereo not given),.,65*,.,.
CN1/C(=C\C=C2C(=O)NC(=S)NC2=O)C(C)(C)c2ccccc21,22,9,.,-2
O=C(Cc1ccccc1)N1CCCCN2[C@H](CO)[C@H](c3ccc(-c4ccccc4)cc3)[C@H]2C1,-59,.,-1,-6
OC[C@@H]1Nc2ccc(C#Cc3cccnc3)cc2[C@@H]2NCC[C@H]12,5,.,.,.
COc1ccc(C(c2nnnn2-c2c(C)cccc2C)N2CCC(n3c(=O)[nH]c4ccccc43)CC2)cc1 (stereo not given),-3,13,0,26
O=C(Nc1cccc(Cl)c1)OC1CN2CCC1CC2 (stereo not given),-39*,-30,.,-14
COc1ccc(NC(=S)NC(NC(=O)CF)C(Cl)(Cl)Cl)cc1[N+](=O)[O-] (stereo not given),-22*,4,2,15
N#CC1=C(N)Oc2c(c(=O)oc3ccccc23)C1c1ccc([N+](=O)[O-])o1 (stereo not given),14,9,5,1
COC(=O)[C@@H]1[C@@H](CO)[C@@H]2Cn3c(ccc(C4=CCCC4)c3=O)[C@H]1N2CC1CCCC1,1,0,0,11
O=C(Cc1ccccc1)N1CCCCN2[C@@H](CO)[C@H](c3ccc(C#Cc4ccccc4)cc3)[C@@H]2C1,-55,.,0,12
CC(C)(C)n1nnnc1C(C1CC1)N1CCC2(CC1)C(=O)NCN2c1ccccc1 (stereo not given),-16*,-4,3,-10
C[C@H]1CCCC(=O)CCCCCc2cc(O)cc(O)c2C(=O)O1,.,-15,1,16
BrCC1C[n+]2c(SCc3ccccc3)nc3sc4c(c3c2O1)CCCC4 (stereo not given),-25,-7,0,-10
COC(=O)[C@H]1[C@H](CO)[C@H]2Cn3c(ccc(C4=CCCC4)c3=O)[C@@H]1N2S(=O)(=O)c1cn(C)cn1,2,2,0,8
O=C(NC[C@H]1CC[C@@H]2NC[C@@H]2O1)C1CCCC1,.,7,.,.
NC(Cc1ccc(O)cc1)C(=O)NN=Cc1ccc(N(CCCl)CCCl)cc1 (stereo not given),6,57*,1,24
CC1=CC(=C2C(=O)NC(=S)NC2=O)C=C(C(F)(F)F)N1Cc1ccccc1,8,54*,-1,-3
